Screens as filed in PubChem.
Most compounds without a hit are left out; they make up all but 2% or so of the library.
PPC-1+TRAIL kill = compounds killing PPC-1 cancer cells with TRAIL present (potentiator screen, no TRAIL-free arm); PPC-1 cells + TRAIL, ATPLite viability luminescence; cell killing (% activity), % at 4 µM or 5 µM; actives 0.41% (n = 220,000); AID 1443;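 active = cell killing above 50% in the first pass at 4 µM, then a duplicate retest at 5 µM averaging 50% or more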
FLuc stim CS = firefly luciferase counter-screen for stimulation assays; P08659; ATPlite luciferase biochemical, luminescence, 10 min; 0 = ATP-free wells, 1 = DMSO control; activation factor at 10 µM; 200,000 tested, under 10 active;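 active = luciferase activation factor, scaled between plate controls, of at least 2 with compound at 10 µM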
Target sequence (P08659 whole entry, looked up): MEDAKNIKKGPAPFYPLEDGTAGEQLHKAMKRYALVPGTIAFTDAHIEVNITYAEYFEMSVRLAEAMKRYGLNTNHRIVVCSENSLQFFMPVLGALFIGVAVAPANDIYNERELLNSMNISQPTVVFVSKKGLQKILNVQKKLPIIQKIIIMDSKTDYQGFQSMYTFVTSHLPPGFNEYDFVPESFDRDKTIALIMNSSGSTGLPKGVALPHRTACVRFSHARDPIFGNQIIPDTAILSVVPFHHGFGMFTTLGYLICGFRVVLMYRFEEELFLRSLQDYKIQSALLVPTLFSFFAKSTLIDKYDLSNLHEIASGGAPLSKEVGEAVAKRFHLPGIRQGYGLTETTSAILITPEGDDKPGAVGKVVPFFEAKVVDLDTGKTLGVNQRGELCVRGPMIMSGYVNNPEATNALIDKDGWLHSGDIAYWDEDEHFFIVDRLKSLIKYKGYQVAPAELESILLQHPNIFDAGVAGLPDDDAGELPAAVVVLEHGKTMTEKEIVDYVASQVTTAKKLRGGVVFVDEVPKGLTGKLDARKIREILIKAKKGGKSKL
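Assay system: Luciferase/luciferin detection reagent, cell-free biochemical luciferase assay / Also added: ATP substrate / Schedule: 10 min at ambient temperature / Measured by: luminescence measurement of luciferase light output / Benchmarks: low control with PBS replacing ATP, high control enzyme plus ATP without compound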
C8 TRAIL sens = sensitizes caspase-8 expressing cells to TRAIL | NB7+C8 cells + TRAIL, ATPlite viability luminescence | inhibition (viability loss, TRAIL sensitization), % at 10 µM | actives 1% (n = 360,000) | AID 624354;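 active = compounds causing at least 50% loss of cell viability in the single-dose screen, relative to plate controls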
FLuc inh counter = inhibits firefly luciferase, flagging false hits in luciferase inhibition screens; ATPLite firefly luciferase biochemical luminescence, 10 min; inhibition, % at 10 µM; actives 1.5% (n = 200,000); AID 1006;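 active = inhibition above about 50% when tested at 10 µM, limit read from the data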
HSP90 inh = HSP90 refolding inhibition in rabbit reticulocyte lysate | actives 0.91% (n = 290,000) | inhibition, % at 5.6 µM | AID 1789 | luciferase refolding luminescence, 3 h;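 active = inhibition above the screen-wide mean plus 3 SD, computed separately per campaign, cut at about 16% in these data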;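 note: inhibitors lower the luminescence because luciferase stays unfolded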
HSP90 confirm = HSP90 inhibition, confirmation assay; actives 64% (n = 2,300); inhibition, % at 5.9 µM; shares compounds with HSP90 inh; rabbit reticulocyte lysate, luciferase refolding luminescence, 3 h; in the data active = inhibition above about 18%
luciferase ctr = counter-screen for HSP90 inhibitors: inhibitors of firefly luciferase | shares compounds with HSP90 inh | purified native firefly luciferase, luminescence | inhibition, % at 5.9 µM | actives 48% (n = 2,300) | AID 1847;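 active = inhibition above the mean inhibition of all tested sample wells plus 3 SD, cut at about 10% in these data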
Numbers stand for hits; i = inactive; nt = not tested or not shown; ! = not active in a repeat.

SMILES | PPC-1+TRAIL kill | FLuc stim CS | C8 TRAIL sens | FLuc inh counter | HSP90 inh | HSP90 confirm | luciferase ctr
Cc1cc(-c2ccccc2)c2c(=O)[nH][nH]c2n1 | i | i | i | i | 18 | i | i
Cc1[nH]n(-c2ccccc2)c(=O)c1N=Nc1cccc(C(=O)O)c1 | nt | nt | i | nt | 23 | 66 | 78
Cc1ccc(Cl)c2sc(NC(=O)C3=COCCO3)nc12 | nt | nt | i | nt | i | nt | nt
O=C(O)c1ccc(N/N=C/c2ccc(-c3ccc(Cl)cc3Cl)o2)cc1 | i | nt | i | nt | 56 | i | i
Cc1c(-c2nc(-c3ccc(C(F)(F)F)cc3)no2)n(C)oc1=O | i | nt | i | nt | 18 | 74 | i
Oc1ccccc1/C=N/Nc1nn[nH]n1 | i | nt | i | nt | i | nt | nt
O=C1/C(=C/c2ccc(O)cc2)CCc2ccc([N+](=O)[O-])cc21 | i | i | i | i | i | nt | nt
CCOc1ccc(Nc2ncnc3c2cnn3Cc2ccccc2)cc1 | i | i | i | i | 23 | i | i
O=C(O)Cc1c[nH]c2ccccc12 | nt | nt | i | nt | nt | nt | nt
COc1ccc(NC(=S)Nc2ccccn2)cc1 | i | nt | i | nt | 26 | i | i
CC(=O)c1ccc(N=Nc2c(C)[nH]n(-c3ccccc3)c2=O)cc1 | nt | nt | i | nt | 35 | 60 | i
CC(C)CN(CCCNC(=O)CN1C(=O)COc2ccc(S(=O)(=O)N3CCCC3)cc21)CC(C)C | i | i | i | i | 22.0 | i | i
O=C(Nc1ccc2c(c1)OCCO2)c1ccc(Cl)cc1 | nt | nt | 59 | nt | 19 | 25 | 15
Cc1cc(C(=O)Nc2nc3ccc(Cl)cc3s2)nn1C | i | nt | i | nt | i | nt | nt
Cc1c(NC(=S)NC(=O)c2sc3ccccc3c2Cl)cccc1C(=O)O | i | i | i | i | 43 | 63 | 11
CN1CC(c2ccccc2)Oc2ccccc2C1=S (centres undefined) | nt | nt | i | nt | nt | nt | nt
CC(C)Oc1ccc(C(=O)Nc2nc3ccccc3[nH]2)cc1 | nt | nt | 92.0 | nt | 83.2 | 90.5 | 84.6
O=c1[nH]cnc2cc(-c3ccccc3)sc12 | i | i | i | i | i | nt | nt
CCNc1ccc(C(=O)O)cc1N | i | i | i | i | 55 | i | i
CCCc1cc(=O)oc2cc(OCc3ccc(C(=O)O)o3)ccc12 | nt | nt | i | nt | 23 | 18 | i
CC(C)CCn1cnc2c(oc3nc4c(cc32)CCCC4)c1=O | i | nt | i | nt | 19 | 51 | 35
COc1ccc(C)cc1S(=O)(=O)N1CCC(C(=O)NCCC2=CCCCC2)CC1 | i | i | i | i | i | nt | nt
C/C(=N\Nc1nncc2ccccc12)c1ccc(O)cc1 | nt | nt | 60 | nt | 20 | 32 | 12
COC(=O)c1cn[nH]c1NC(=S)Nc1ccc(C)cc1Cl | i | i | i | 54 | 36 | 41 | 41
O=C(COc1ccc2ccccc2c1)NNC(=O)Cc1ccccc1 | i | i | i | i | i | nt | nt
SMILES | PPC-1+TRAIL kill | FLuc stim CS | C8 TRAIL sens | FLuc inh counter | HSP90 inh | HSP90 confirm | luciferase ctr
C/C(=N\NC(=O)c1ccccc1[N+](=O)[O-])c1ccc(Br)s1 | i | i | i | i | i | nt | nt
CON(C)S(=O)(=O)c1cccc(C(=O)N(CC(=O)Nc2ccccc2C(F)(F)F)Cc2ccco2)c1 | nt | nt | i | nt | nt | nt | nt
Cc1cc(C(=O)COC(=O)c2ccccc2O)c(C)n1Cc1cccs1 | i | i | 90 | 90 | 82 | 86 | 84
CC(C)Nc1ncnc2c1ncn2[C@H]1CN(C2CCCC2)C[C@@H](CO)O1 | nt | nt | i | nt | nt | nt | nt
O=C(Nc1cccc(C(=O)O)c1)Nc1ccc2c(c1)OCO2 | nt | nt | i | nt | 86 | 96 | 91
O=C1C(Cl)=C(NCCN2CCOCC2)C(=O)c2ccccc21 | nt | nt | i | nt | i | nt | nt
Cc1ccc(-c2nc3nc4ccccc4nc3n2Cc2ccco2)cc1 | i | i | i | i | 47 | 20 | i
Cc1[nH]c2ccccc2c1C(=O)NS(=O)(=O)Nc1ccc(Cl)cc1 | i | i | i | i | 18.3 | i | i
O=C(Nc1nc2ccccc2s1)c1c(F)cccc1Cl | nt | nt | i | nt | i | nt | nt
CCN(CC)c1ccc(C2Nc3cccc4cccc(c34)N2)cc1 | nt | nt | i | nt | 57 | i | i
CCCCNC(=O)C(NC(=O)c1ccc(-c2ccccc2)cc1)C(=O)c1ccccc1 (centres undefined) | nt | nt | i | nt | nt | nt | nt
O=C1CCN(c2ccc([N+](=O)[O-])cc2F)CC1 | i | i | i | i | 34 | i | i
CC(C)N1CC(C(=O)Nc2ccc(S(=O)(=O)N3CCCCC3)cc2)CC1=O (centres undefined) | nt | nt | i | nt | 26 | i | i
Cc1[nH]nc(N=Cc2c(O)n(C)c(=O)n(C)c2=O)c1-c1ccccc1 | i | i | nt | i | nt | nt | nt
Cc1ccc(NCC(O)C(O)C(O)CO)c(N=Nc2ccccc2)c1C (centres undefined) | i | nt | i | nt | 24 | i | i
CC1(C(=O)N2CCCCC2)CCN1C(=O)Cc1ccc(-c2ccccc2)cc1 (centres undefined) | nt | nt | i | nt | nt | nt | nt
Cc1c(NC(=O)c2ccc(-c3ccccc3)cc2)cccc1C(=O)O | i | nt | i | nt | 75 | 81 | 63
O=C(NC1CC1)c1cc2c(F)cccc2s1 | i | i | i | i | i | nt | nt
CC(=O)Nc1cccc(NC(=O)C(=O)c2cn(CC(=O)N3CCCC3)c3ccccc23)c1 | nt | nt | i | nt | nt | nt | nt
O=C(Nc1ccc(C(=O)N2CCCC2)cc1)C1CCC1 | nt | nt | i | nt | nt | nt | nt
COCCCNC(=O)c1ccc2c(=O)n(Cc3ccc(Cl)cc3)c(=S)[nH]c2c1 | nt | nt | i | nt | i | nt | nt
CCOC(=O)CC(=O)CSc1nc(-c2cccnc2)ccc1C#N | i | i | i | i | i | nt | nt
COc1nc(C)cc(C)c1S(=O)(=O)c1ccccc1 | nt | nt | i | nt | 18 | i | i
Cc1ccc([N+](=O)[O-])cc1N=C1C(=O)Nc2ccccc21 | nt | nt | i | nt | 22 | i | i
CC(C)(C)c1ccc(/C=N/Nc2ccc(C(=O)O)cc2)cc1 | i | i | i | i | 58 | 86 | 83
SMILES | PPC-1+TRAIL kill | FLuc stim CS | C8 TRAIL sens | FLuc inh counter | HSP90 inh | HSP90 confirm | luciferase ctr
Cc1cnc(C2OCCO2)c2cccc(N)c12 | nt | nt | i | nt | nt | nt | nt
COc1cccc2c1C(=O)c1ccc3ccccc3c1C2=O | i | i | i | i | 26 | i | i
COc1ccc(CN(C(=O)c2ccccc2Br)C2CCS(=O)(=O)C2)cc1 (centres undefined) | nt | nt | i | nt | i | nt | nt
Cn1ccc2c(N3CCCCCCC3)cc3c(c21)C1CCC3O1 (centres undefined) | nt | nt | i | nt | nt | nt | nt
O=[N+]([O-])c1ccccc1NC(=S)N/N=C/c1ccc(O)c(O)c1 | i | i | i | i | 43 | i | i
CC(C)(C)c1ccc(S(=O)(=O)/N=C2\C=C(NS(=O)(=O)c3ccccc3)C(=O)c3ccccc32)cc1 | nt | nt | i | nt | i | nt | nt
CCN(CC(=O)NC1CCS(=O)(=O)C1)c1ccc(S(=O)(=O)N(CC)CC)cc1[N+](=O)[O-] (centres undefined) | nt | nt | i | nt | nt | nt | nt
O=C(Nc1scc(-c2ccccc2)c1C(=O)O)c1ccccc1F | nt | nt | i | nt | i | nt | nt
Cc1ccsc1/C=C1\CCc2ccccc2C1=O | i | i | 79 | 92 | 31 | 79 | 71
O=C(c1cccs1)c1ccc(-c2cccs2)s1 | i | i | 51 | 78 | 29 | 61 | 53
